According to ChEMBL document CHEMBL1287768, “Synthesis and pharmacological characterization of 5-phenyl-2-[2-(1-piperidinylcarbonyl)phenyl]-2,3-dihydro-1H-pyrrolo[1,2-c]imidazol-1-ones: a new class of Neuropeptide S antagonists” (Bioorg Med Chem Lett, 2010):
Values belong to the compound of their own block, whether it stands above or below them.

Key:
Neuropeptide S receptor = target: T1, Neuropeptide S receptor (Homo sapiens, UniProt Q6W5P4); test: Antagonist activity at human recombinant GPR154 receptor expressed in HEK293 cells assessed as inhibition of neuropeptide S-induced increase of intracellular calcium level by FLIPR assay; assay type: functional, cell-based
T1 sequence (Q6W5P4 whole entry): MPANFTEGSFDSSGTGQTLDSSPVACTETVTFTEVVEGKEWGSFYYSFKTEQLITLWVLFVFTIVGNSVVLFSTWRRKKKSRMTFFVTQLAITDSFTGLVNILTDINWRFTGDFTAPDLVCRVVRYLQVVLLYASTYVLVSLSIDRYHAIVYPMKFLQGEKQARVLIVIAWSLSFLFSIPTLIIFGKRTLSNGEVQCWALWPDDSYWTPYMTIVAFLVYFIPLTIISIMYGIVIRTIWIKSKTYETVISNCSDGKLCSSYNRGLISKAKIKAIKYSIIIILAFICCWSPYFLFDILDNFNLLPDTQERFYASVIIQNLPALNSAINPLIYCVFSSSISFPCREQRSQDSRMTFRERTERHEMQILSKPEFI
Procedure, shortened: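 Transient expression of human GPR154 in HEK293; cells seeded 18.000/well, 24 h at 37 °C, 5% CO₂. Fluo-4-AM loading 1 h at 37 °C, HBSS wash. Calcium rise evoked by EC₈₀ Neuropeptide S, read by FLIPR; response normalised to 30 nM NPS maximum (max minus min RFU); pIC₅₀ by nonlinear regression.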

Cytochrome P450 1A2 = target: T2, Cytochrome P450 1A2 (Homo sapiens, UniProt P05177); test: Inhibition of CYP1A2; assay type: ADME
T2 sequence (P05177 whole entry): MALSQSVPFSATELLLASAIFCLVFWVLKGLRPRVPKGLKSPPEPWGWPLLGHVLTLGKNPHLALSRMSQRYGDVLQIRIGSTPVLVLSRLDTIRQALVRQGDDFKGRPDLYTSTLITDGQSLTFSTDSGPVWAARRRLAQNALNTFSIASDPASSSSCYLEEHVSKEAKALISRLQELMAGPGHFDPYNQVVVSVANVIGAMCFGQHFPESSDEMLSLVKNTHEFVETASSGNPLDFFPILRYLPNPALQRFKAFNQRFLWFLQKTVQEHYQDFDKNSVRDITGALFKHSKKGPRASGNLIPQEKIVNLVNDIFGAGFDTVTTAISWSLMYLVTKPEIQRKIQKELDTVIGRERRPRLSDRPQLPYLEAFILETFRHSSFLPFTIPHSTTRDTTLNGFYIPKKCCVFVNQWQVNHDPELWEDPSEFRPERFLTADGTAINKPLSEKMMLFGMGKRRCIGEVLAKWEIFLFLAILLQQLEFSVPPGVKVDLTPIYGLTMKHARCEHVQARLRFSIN

Cytochrome P450 2C9 = Cytochrome P450 2C9 (Homo sapiens, UniProt P11712); test: Inhibition of CYP2C9; assay type: ADME
Cytochrome P450 2C19 = Cytochrome P450 2C19 (Homo sapiens, UniProt P33261); test: Inhibition of CYP2C19; assay type: ADME
Cytochrome P450 2D6 = Cytochrome P450 2D6 (Homo sapiens, UniProt P10635); test: Inhibition of CYP2D6; assay type: ADME
Cytochrome P450 3A4 = Cytochrome P450 3A4 (Homo sapiens, UniProt P08684); test: Inhibition of CYP3A4; assay type: ADME
Liver microsomes [1] = test: Intrinsic clearance in human liver microsomes assessed per gram of protein; assay type: ADME, Microsome
Liver microsomes [2] = test: Intrinsic clearance in rat liver microsomes assessed per gram of protein; assay type: ADME, Microsome
[3] = Clearance in rat blood at 1 mg/kg, po; assay type: ADME, organism-based; design: dose 1 mg/kg, route oral
Procedure, shortened: (§1)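 Rat, single oral 1 mg/kg in 5% DMSO + 0.5% HPMC in water; blood sampled for clearance, half-life, distribution volume and oral bioavailability.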

[4] = Half life in rat at 1 mg/kg, po; assay type: ADME, organism-based; design: dose 1 mg/kg, route oral; conditions: in vivo; procedure, shortened: as §1
Rattus norvegicus = test: Volume of distribution in rat at 1 mg/kg, po; assay type: ADME, organism-based; design: dose 1 mg/kg, route oral; conditions: in vivo; procedure, shortened: as §1
[5] = Bioavailability in rat at 1 mg/kg, po; assay type: ADME, organism-based; conditions: in vivo; procedure, shortened: as §1
[6] = Ratio of drug level in brain to blood in rat at 1 mg/kg, po; assay type: ADME, organism-based; design: dose 1 mg/kg, route oral
Procedure, shortened: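 Rats received a single oral dose of 1 mg/kg, formulated in 5% DMSO + 0.5% HPMC in water. Drug levels were measured in blood and brain, and the brain/blood ratio was calculated from them. The work followed European directive 86/609/EEC.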

Chain of Cytochrome P450 2C9 (P11712 whole entry): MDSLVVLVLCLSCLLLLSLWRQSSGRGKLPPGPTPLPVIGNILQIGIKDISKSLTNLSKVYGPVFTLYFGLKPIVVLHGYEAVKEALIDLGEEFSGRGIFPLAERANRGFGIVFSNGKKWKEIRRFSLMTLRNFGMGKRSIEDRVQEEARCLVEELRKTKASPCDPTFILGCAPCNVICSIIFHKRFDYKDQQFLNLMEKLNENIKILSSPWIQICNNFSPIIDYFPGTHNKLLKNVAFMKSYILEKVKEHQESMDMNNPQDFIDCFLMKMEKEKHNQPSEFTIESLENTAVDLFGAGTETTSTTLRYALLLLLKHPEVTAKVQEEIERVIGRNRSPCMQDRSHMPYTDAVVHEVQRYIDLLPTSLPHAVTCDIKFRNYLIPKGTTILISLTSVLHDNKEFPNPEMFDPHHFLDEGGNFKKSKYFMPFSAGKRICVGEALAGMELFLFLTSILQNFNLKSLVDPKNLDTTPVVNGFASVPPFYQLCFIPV
Chain of Cytochrome P450 2C19 (P33261 whole entry): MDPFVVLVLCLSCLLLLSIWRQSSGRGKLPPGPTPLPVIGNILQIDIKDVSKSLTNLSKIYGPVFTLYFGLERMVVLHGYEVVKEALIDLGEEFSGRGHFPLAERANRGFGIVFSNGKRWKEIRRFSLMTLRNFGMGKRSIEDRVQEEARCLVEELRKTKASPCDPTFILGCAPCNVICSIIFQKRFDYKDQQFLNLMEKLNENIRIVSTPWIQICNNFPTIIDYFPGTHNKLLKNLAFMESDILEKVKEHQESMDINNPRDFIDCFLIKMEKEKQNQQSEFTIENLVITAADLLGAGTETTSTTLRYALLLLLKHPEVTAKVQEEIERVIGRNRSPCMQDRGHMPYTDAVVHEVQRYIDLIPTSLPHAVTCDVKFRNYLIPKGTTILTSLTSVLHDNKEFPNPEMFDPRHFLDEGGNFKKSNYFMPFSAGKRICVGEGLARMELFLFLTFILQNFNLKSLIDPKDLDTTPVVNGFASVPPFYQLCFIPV
Chain of Cytochrome P450 2D6 (P10635 whole entry): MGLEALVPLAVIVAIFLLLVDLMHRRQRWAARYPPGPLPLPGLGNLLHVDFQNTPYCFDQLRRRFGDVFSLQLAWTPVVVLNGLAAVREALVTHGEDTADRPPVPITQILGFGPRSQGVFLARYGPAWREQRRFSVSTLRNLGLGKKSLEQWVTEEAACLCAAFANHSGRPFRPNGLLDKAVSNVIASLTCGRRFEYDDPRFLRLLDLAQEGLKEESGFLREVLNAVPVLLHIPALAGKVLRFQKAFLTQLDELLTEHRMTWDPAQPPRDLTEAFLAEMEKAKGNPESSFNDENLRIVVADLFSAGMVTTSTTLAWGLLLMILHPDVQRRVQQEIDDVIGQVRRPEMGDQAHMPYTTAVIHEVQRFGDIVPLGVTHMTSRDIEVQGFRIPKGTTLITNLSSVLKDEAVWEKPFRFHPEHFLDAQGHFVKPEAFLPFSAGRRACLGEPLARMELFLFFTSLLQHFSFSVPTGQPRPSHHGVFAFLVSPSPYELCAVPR
Chain of Cytochrome P450 3A4 (P08684 whole entry): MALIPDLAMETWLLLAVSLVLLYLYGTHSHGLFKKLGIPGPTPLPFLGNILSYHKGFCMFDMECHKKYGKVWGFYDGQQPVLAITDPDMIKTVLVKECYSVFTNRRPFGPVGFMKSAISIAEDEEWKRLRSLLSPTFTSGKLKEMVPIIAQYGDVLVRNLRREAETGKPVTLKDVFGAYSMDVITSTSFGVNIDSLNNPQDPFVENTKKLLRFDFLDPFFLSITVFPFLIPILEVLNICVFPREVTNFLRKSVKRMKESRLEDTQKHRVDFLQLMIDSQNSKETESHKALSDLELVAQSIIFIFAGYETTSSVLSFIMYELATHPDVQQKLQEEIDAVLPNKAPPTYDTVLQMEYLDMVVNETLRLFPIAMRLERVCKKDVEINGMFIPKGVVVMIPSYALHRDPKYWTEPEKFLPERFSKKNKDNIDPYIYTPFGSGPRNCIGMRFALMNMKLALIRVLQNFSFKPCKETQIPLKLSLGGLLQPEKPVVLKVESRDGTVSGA

Compound: O=C(Nc1ccccc1C(=O)N1CCCCC1)c1ccc(-c2ccccc2)s1
IC50 (Neuropeptide S receptor): 794 nM

Compound: O=C(Nc1ccccc1C(=O)N1CCCCC1)c1ccc(-c2ccccc2)o1
IC50 (Neuropeptide S receptor): 31.6 nM

Compound: O=C(Nc1ccccc1C(=O)N1CCCCC1)c1ccc(-c2ccccc2)[nH]1
IC50 (Neuropeptide S receptor): > 5010 nM

Compound: O=C(Nc1ccccc1C(=O)N1CCCCC1)c1cccc(-c2ccccc2)n1
IC50 (Neuropeptide S receptor): 20 nM

Compound: O=C(c1ccccc1N1CCCn2c(ccc2-c2ccccc2)C1=O)N1CCCCC1
IC50 (Neuropeptide S receptor): > 5010 nM

Other lines, results leading:

IC50 (Neuropeptide S receptor): 2 nM
Compound: O=C(NCc1ccccc1)N1CCN2C(=O)OC(c3ccccc3)(c3ccccc3)C2C1 (stereo unspecified)

IC50 (Neuropeptide S receptor): > 5010 nM
Compound: O=C(c1ccccc1N1CCn2c(ccc2-c2ccccc2)C1=O)N1CCCCC1

IC50 (Neuropeptide S receptor): 10 nM
IC50 (Cytochrome P450 1A2): > 5 µM
IC50 (Cytochrome P450 2C9): > 5 µM
IC50 (Cytochrome P450 2C19): > 5 µM
IC50 (Cytochrome P450 2D6): > 5 µM
IC50 (Cytochrome P450 3A4): > 5 µM
CL (Liver microsomes [1]): 6.9 mL/min/g
CL (Liver microsomes [2]): 26.3 mL/min/g
CL/F [3]: 69 mL/min/kg
half-life [4]: 42 min
Vd (Rattus norvegicus): 2.4 L/kg
bioavailability [5]: 1%
Kp [6]: 0.3
Compound: O=C(c1ccccc1N1Cn2c(ccc2-c2ccccc2)C1=O)N1CCCCC1

IC50 (Neuropeptide S receptor): 251 nM
Compound: O=C(Nc1ccccc1C(=O)N1CCCCC1)c1cccc(-c2ccccc2)c1
